Series [1] in a line: Spontaneous hydrolysis in neutral aqueous buffer. Conditions: pH 7.5, 25 °C. It is filed as physicochemical. The method, boiled down:
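Test compounds were diluted from concentrated acetonitrile stocks to ≤5% acetonitrile in 20 mM MOPS, pH 7.5, at 25 °C, and their hydrolysis without enzyme was followed by UV-vis. Full progress curves were fit to a pseudo-first-order equation by nonlinear least squares, and triplicate rate constants were averaged. The clavulanic acid reference (85 μM) was run in 25 mM MOPS, pH 7.5, at 25 °C, read at 260 nm.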

Another series addresses class C P99 β-lactamase (Enterobacter cloacae, UniProt P05364). It counts as biochemical. The following applies: steady state turnover by P99 β-lactamase, 20 mM MOPS pH 7.5, 25 °C.
Series [2] can be described thus: pKa determination by spectrophotometric titration. Conditions: spectrophotometric titration at 233 nm, 25 °C, ionic strength 1.0. It counts as physicochemical.
Series [3] addresses T1, P99 β-lactamase (Enterobacter cloacae, UniProt P05364). It counts as biochemical. The following applies: pH range 6.0–9.5, 25 °C, ionic strength 1.0.
Series [4] deals with class D OXA-1 β-lactamase (Escherichia coli, UniProt P13661). Put plainly: OXA-1 β-lactamase hydrolysis and inhibition. It is filed as biochemical.
Chain of class D OXA-1 β-lactamase (P13661 26-276): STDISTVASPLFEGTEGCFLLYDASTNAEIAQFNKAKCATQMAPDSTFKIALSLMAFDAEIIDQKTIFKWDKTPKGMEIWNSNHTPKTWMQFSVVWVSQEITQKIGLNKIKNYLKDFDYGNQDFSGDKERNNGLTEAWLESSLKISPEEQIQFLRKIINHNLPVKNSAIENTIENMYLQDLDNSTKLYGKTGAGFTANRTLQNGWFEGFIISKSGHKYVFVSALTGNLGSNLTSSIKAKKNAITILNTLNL
Series [5] concerns the target Streptomyces R61 DD-peptidase (Streptomyces sp., UniProt P15555). Put plainly: Hydrolysis in the presence of R61 DD-peptidase. It counts as biochemical. The following applies: enzyme 0.5 μM.
For series [6], the target named is Actinomadura R39 DD-peptidase (Actinomadura sp., UniProt P39045). Put plainly: Hydrolysis in the presence of R39 DD-peptidase. It counts as biochemical.
Chain of Actinomadura R39 DD-peptidase (P39045 50-538): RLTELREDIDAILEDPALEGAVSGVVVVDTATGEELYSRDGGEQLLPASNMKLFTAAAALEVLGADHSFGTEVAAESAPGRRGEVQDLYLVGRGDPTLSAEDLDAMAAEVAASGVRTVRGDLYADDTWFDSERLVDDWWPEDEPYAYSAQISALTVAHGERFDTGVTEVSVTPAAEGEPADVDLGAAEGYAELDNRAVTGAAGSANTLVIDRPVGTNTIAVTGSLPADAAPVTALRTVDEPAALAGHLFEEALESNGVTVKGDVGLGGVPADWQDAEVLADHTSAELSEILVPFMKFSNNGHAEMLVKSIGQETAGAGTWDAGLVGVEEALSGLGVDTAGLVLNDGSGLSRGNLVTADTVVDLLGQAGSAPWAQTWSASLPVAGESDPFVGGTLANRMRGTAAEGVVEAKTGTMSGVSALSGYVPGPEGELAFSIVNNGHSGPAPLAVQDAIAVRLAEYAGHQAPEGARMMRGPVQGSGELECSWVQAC
The next series concerns the target class C ampC β-lactamase (Escherichia coli, UniProt P00811). Put plainly: ampC β-lactamase substrate activity. It counts as biochemical.
For series [7] the following is noted: in dioxane/water; cited from earlier work.
For series [8], the target named is T1, P99 β-lactamase. Put plainly: P99 β-lactamase activity with time after incubation with compound. It counts as biochemical. Conditions: enzyme 0.25 μM, compound 100 μM.

The text below walks through data of publication PMC2999657 (Biochemistry, 2010).

T1 sequence (P05364 21-381): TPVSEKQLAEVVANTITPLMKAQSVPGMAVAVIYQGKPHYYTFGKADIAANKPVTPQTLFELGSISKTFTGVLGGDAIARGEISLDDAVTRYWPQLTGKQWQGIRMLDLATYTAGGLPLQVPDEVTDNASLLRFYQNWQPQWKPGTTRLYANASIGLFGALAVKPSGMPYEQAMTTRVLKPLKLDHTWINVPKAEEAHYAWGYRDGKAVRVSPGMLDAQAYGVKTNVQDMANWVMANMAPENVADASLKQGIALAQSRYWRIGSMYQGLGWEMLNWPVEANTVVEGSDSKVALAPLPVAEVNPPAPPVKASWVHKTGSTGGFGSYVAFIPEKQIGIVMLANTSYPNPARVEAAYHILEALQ
Chain of class C P99 β-lactamase (P05364 21-381): as above
Chain of class C ampC β-lactamase (P00811 20-377): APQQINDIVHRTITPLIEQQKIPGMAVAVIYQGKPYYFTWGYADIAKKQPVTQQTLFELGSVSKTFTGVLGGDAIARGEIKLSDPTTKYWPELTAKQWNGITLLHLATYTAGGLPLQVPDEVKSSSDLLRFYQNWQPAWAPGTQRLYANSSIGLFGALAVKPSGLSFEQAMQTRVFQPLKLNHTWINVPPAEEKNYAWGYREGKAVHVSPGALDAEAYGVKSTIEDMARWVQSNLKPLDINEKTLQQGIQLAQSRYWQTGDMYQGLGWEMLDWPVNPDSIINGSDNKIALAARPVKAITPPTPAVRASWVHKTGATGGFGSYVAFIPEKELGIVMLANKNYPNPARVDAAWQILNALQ
Chain of Streptomyces R61 DD-peptidase (P15555 32-406): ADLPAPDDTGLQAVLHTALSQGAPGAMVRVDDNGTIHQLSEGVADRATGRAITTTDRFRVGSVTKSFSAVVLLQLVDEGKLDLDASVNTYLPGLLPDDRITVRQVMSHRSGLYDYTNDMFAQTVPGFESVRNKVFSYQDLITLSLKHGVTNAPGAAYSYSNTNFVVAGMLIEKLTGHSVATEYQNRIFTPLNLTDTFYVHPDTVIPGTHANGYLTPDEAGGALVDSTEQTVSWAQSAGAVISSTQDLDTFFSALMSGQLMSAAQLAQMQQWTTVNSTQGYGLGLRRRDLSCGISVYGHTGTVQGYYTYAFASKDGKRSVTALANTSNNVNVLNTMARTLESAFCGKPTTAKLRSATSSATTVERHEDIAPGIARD

`O=C(O)[C@H]1/C(=C/CO)O[C@@H]2CC(=O)N21` [clavulanic acid, reference compound]: in series [1] (85 μM in 25 mM MOPS buffer, monitored at 260 nm), the “spontaneous hydrolysis rate constant” value came out at 8e-05 s⁻¹.
As for `O=C(NOC(=O)C(O)Cc1ccccc1)OCc1ccccc1` (stereo not shown) [Compound 7, N-(Benzyloxycarbonyl)-O-(2-hydroxy-3-phenylpropanoyl)hydroxylamine], the “ksp, rate constant of spontaneous hydrolysis” value in [1] (20 mM MOPS) was “(8.2 ± 0.8) × 10^−5 s^−1”. Besides, on class C P99 β-lactamase, the Km amounted to 71 ± 10 µM. The “pKa (acidic NH proton)” value in series [2] was 7.58 ± 0.03. The “pKa for decreasing activity in pH-rate profile” value on P99 β-lactamase [3] is 7.6 ± 0.2. In addition, the “fast reversible or slow inhibition of the OXA-1 enzyme” value in [4] is reported as “no significant fast reversible or slow inhibition”. Moreover, the “hydrolysis catalyzed by OXA-1” value in series [4] (20 mM MOPS, 50 mM NaHCO3, 0.1 % gelatin, pH 7.5) is “did not catalyze hydrolysis”. In [5], the “substrate activity with R61 DD-peptidase” value is recorded as “not substrates”. Moreover, the “substrate activity with R39 DD-peptidase” value in series [6] is “not substrates”. Further, at class C ampC β-lactamase, the “substrate activity with ampC β-lactamase” value is listed as “good substrate”.
In the case of `O=[N+]([O-])c1ccc(O)cc1` [p-nitrophenol], in series [7], the pKa was 9.4.
For the compound “N-(Benzyloxycarbonyl)-O-(1-D-carboxy-ethoxycarbonyl)hydroxylamine [2 (R = CH2Ph, R′=Me)]”, at P99 β-lactamase [8], the “enzyme activity against cephalothin with time after mixing” value was “initial loss of enzyme activity, measured against the good substrate, cephalothin, followed by a slower restoration of activity”.
Regarding `O=C(NOC(=O)C(O)Cc1ccccc1)OCc1ccccc1` (stereo not shown) [Compound 8, N-(Benzyloxycarbonyl)-O-(2-hydroxy-3-phenylpropanoyl)hydroxylamine], the Km on class C P99 β-lactamase was found to be 340 ± 60 µM.
